From the RNAGym collection of RNA variant scans (doi:10.1126/science.aae0568) come the findings set out here.

Variants at the floor of the assay were thinned out.

The chains are these.
B1: tRNA (parent)
chain: GUUCCGUUGGCGUAAUGGUAACGCGUCUCCCUCCUAAGGAGAAGACUGCGGGUUCGAGUCCCGUACGGAACG

The variants in this data set derive from B1. The data set can be described thus: yeast fitness relative to wild type (ratio to wild type); higher = fitter; tRNA-Arg(CCU), competitive growth, 37 C, YPD. An outline of the steps:
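Gene amplicons from the start population and from each of six end populations were read by 100-nucleotide paired-end sequencing. Those end populations came from pooled Saccharomyces cerevisiae strains carrying tRNA-Arg(CCU) gene variants at the native locus, competed in YPD at 37°C for 24 hours. Fitness relative to wild type was worked out from changes in genotype frequencies. Genotypes needed ≥ 100 starting reads, and estimates < 0.5 were set to 0.5.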
As for G6A G10A C60G, the yeast fitness is not above 0.5.

A43G G51A G58A: the yeast fitness worked out at 0.58.

In the case of U16A U26A, the yeast fitness worked out at 0.974.

On to G10C C46A A69U, for which the yeast fitness was 0.615.

Take A15G A20C A21C G23A G52U: the yeast fitness is not above 0.5.

A42U A69U: the yeast fitness was 1.02.

On to U7C A36G A45U, for which the yeast fitness came to 0.569.

As for U26A G68A, the yeast fitness was 0.779.

For the variant A57C A65U C66G, the yeast fitness is not above 0.5.

Consider G12A C27G C34A C49A C60G C61U, for which the yeast fitness came out at 0.527.

Take U32C C46G A65G: the yeast fitness was 0.917.

C5U A15U C55A: the yeast fitness was not above 0.5.

As to C4U G17C G44A C61U, the yeast fitness turned out to be 0.556.

For G6A C24U G63A, the yeast fitness is 0.674.

Turning to C24G C27A A45C C62G, the yeast fitness is not above 0.5.

Regarding U2C C4U A42G, the yeast fitness was 0.512.

On to U8A C33U A36U A70G, for which the yeast fitness was not above 0.5.

For G6A G17A, the yeast fitness came to 0.633.

C5G U13C A43C: the yeast fitness was not above 0.5.

Turning to G6C A14U A36G A42G G52A G58A, the yeast fitness is not above 0.5.

As for G17A U54A G56C, the yeast fitness was 0.597.

In the case of C24U C49U U54G, the yeast fitness was found to be 0.588.

For A36C U47A G48C C62G, the yeast fitness is not above 0.5.

Consider C5A A20C C22A A36C A69U, for which the yeast fitness turned out to be 0.587.

For C5U G10A G38C, the yeast fitness is not above 0.5.

Take A15C C31G C49U: the yeast fitness worked out at 0.638.

With G6C A42C A65G C66G, the yeast fitness worked out at 0.532.

Regarding G17A C31G G44C A69U, the yeast fitness came out at 0.528.

For the variant C29U G51A G56A G63C, the yeast fitness was 0.528.

Consider U28A C31G U35C C60U C61U, for which the yeast fitness was not above 0.5.

Take G10A G44C: the yeast fitness is 0.79.

Take U8C A20U C30G A37G G44A: the yeast fitness is not above 0.5.

As to A15U C49U G56A C61G, the yeast fitness is not above 0.5.

Take U2A G50C A57G: the yeast fitness was not above 0.5.

For C11A A21U U54G, the yeast fitness is not above 0.5.

On to A43U C60A C62U, for which the yeast fitness was 0.65.

As for A15G C31G U35C, the yeast fitness came to 0.531.

On to A42C A65U C66U, for which the yeast fitness was found to be 0.558.

For C11G G12A C30G C31G U32A C66U, the yeast fitness is not above 0.5.

With U13C C30G U35C, the yeast fitness was not above 0.5.

Take U19C C24G A36G A37U U47A: the yeast fitness is not above 0.5.

Regarding C24U A36C A43U, the yeast fitness is 0.578.

Take C5A A21U G50A: the yeast fitness was not above 0.5.

In the case of G12A C22G A57C, the yeast fitness is 0.549.

Turning to C4U U26A A69U, the yeast fitness was determined as 0.641.

Regarding G18C U19G A45C, the yeast fitness worked out at 0.73.

Consider U3G C49A G63U G67A, for which the yeast fitness was not above 0.5.

As for C11U A20U G39A A65C, the yeast fitness came out at 0.533.

As to A20G A36U A42G G58A, the yeast fitness was not above 0.5.

C11U C27G C62U A65U: the yeast fitness is not above 0.5.

With U7A C46G, the yeast fitness came to 0.787.

Take A14U A40G: the yeast fitness worked out at 0.707.

Turning to U2G G51A C60U, the yeast fitness is not above 0.5.

Take C5U U54C: the yeast fitness was 0.805.

On to U35C C49G A70U, for which the yeast fitness was 0.563.

Take C4G A20U G41A A57C: the yeast fitness was not above 0.5.

As for A20G A42C C66U, the yeast fitness is 0.625.

As to G10C A14U G67A, the yeast fitness is not above 0.5.

With U35C C55A A69U, the yeast fitness was not above 0.5.

Turning to G6A U47A U64A, the yeast fitness is not above 0.5.

Regarding U7A C60U, the yeast fitness stood at 0.652.

U3C G9A A20C C29U G50C U59G C62U G68A: the yeast fitness was not above 0.5.

As to C4G A20G C27A C46U A65U, the yeast fitness is not above 0.5.

Regarding U3G C5U C31A A65U, the yeast fitness was not above 0.5.

For the variant C27G C34G C46U, the yeast fitness is 0.65.

Turning to U13A C31A G44A A57G A65C A70U, the yeast fitness is not above 0.5.

Take G48A G63C: the yeast fitness stood at 0.89.

For the variant C4G C11A U32A U35A C49U U59G G67U, the yeast fitness was not above 0.5.

Regarding U54C A69G A70G, the yeast fitness came to 0.566.

Take C5A U8C C11A A15G C27U A42U C61A C62U: the yeast fitness was determined as 0.502.

Consider C5G C24U C33U A57U A69U, for which the yeast fitness was not above 0.5.

For the variant G6A C33U C34U C62G, the yeast fitness is not above 0.5.

As to C5G A15G U16A A20G U28A C30A C33A A36U A65U A69C, the yeast fitness was not above 0.5.

G6A C33G C34G G41A G58C A70C: the yeast fitness was determined as 0.519.

Regarding C29A C30U U64C, the yeast fitness was not above 0.5.

As to U7C G12C A20C, the yeast fitness came out at 0.632.

With C29G A65G C66A, the yeast fitness was not above 0.5.

In the case of G10A C29A A57C U59A, the yeast fitness was not above 0.5.

Consider U7C C11A C30G, for which the yeast fitness is not above 0.5.

Regarding C11U G51A, the yeast fitness amounted to 0.727.

In the case of C29A A37C A42C G50A, the yeast fitness was not above 0.5.

Take G10A U16A G38C G41C A65G: the yeast fitness is not above 0.5.

As to G51C C62G, the yeast fitness stood at 0.528.

For the variant A15G G25A C61U, the yeast fitness worked out at 0.558.

For U3A A15U G23C C27U G52A, the yeast fitness amounted to 0.64.

Regarding U8A C22U U35C, the yeast fitness was not above 0.5.

For U7C A21C C34U C49U A69U, the yeast fitness is not above 0.5.

Regarding A20G C22G C49G, the yeast fitness was found to be 0.568.

C11U C31U A42C G44A A45U: the yeast fitness is not above 0.5.

Consider U3A C4A U8C C30U A45C G52C, for which the yeast fitness is not above 0.5.

As to C4G C27A A36G, the yeast fitness came out at 0.534.

On to A36G G67U, for which the yeast fitness was found to be 0.901.

For U7A C34G A40C A57U, the yeast fitness is not above 0.5.

As for A20C G48C A57G, the yeast fitness is 0.545.

With A45U A70U, the yeast fitness came out at 0.925.

Take C24A G25A U47C G52C: the yeast fitness is not above 0.5.

Take A14U C24G C31A A40G G44C C55U: the yeast fitness was not above 0.5.

On to G25A U54C, for which the yeast fitness came to 0.87.

For C4U A42G A57U, the yeast fitness was 0.551.

Turning to C34G U53C, the yeast fitness worked out at 0.578.

For the variant U2G C27G C33U C49U, the yeast fitness is not above 0.5.

With C24U C29U A42G U59C, the yeast fitness is not above 0.5.

U2G U16C C27U U35C: the yeast fitness was not above 0.5.

A14C A57G: the yeast fitness was 0.748.

With U3A C4A A20C C29A C66U, the yeast fitness was not above 0.5.

Regarding G39C G41A C60G C61U C62G A65U, the yeast fitness turned out to be 0.547.

For G6A G17C C31G G50U U53A, the yeast fitness came to 0.559.

As to C4G U47C, the yeast fitness is 0.865.

Regarding C5U C27G C55G A69U, the yeast fitness was not above 0.5.

For U35C A57G, the yeast fitness was determined as 0.739.

As to C5A C24U C29U C30A A37C A65C, the yeast fitness stood at 0.549.

As for G18A A42U, the yeast fitness amounted to 0.683.

Regarding A21U G23A U64C G67A, the yeast fitness was 0.568.

As to A36C A70G, the yeast fitness turned out to be 0.605.

For A15G G25A C27U C49U, the yeast fitness was 0.714.

Take C4A A15G C33U: the yeast fitness came to 0.753.

In the case of C11U U19G C27U G48A C66U, the yeast fitness was not above 0.5.

Take C4U C24U A43G: the yeast fitness was 0.555.

Consider C22U C46A C66U, for which the yeast fitness is not above 0.5.

For A14G G44C, the yeast fitness turned out to be 0.928.

Consider A36G U59C, for which the yeast fitness worked out at 1.18.

Consider C49G C66A G67U, for which the yeast fitness was not above 0.5.

With C46A G63A, the yeast fitness is 0.949.

With G12A U19G U35C A40U G52C U64C, the yeast fitness is not above 0.5.

Take A21G C49U A70G: the yeast fitness is 0.817.

As for A20G G25A C34A G50C, the yeast fitness was found to be 0.578.

With U2A C34U, the yeast fitness turned out to be 0.743.

Regarding C5U C22U C33U, the yeast fitness came out at 0.561.

G17A G25C C29G: the yeast fitness was not above 0.5.

With G9A G12A, the yeast fitness was found to be 0.927.

As to A14C U28A, the yeast fitness turned out to be 0.618.

With U16G C24U C29G C49G A65G, the yeast fitness came out at 0.601.

Take U19A: the yeast fitness was 1.

As to G9C C24G G41A G52A C66U, the yeast fitness was determined as 0.602.

Take U2C C27A C31G: the yeast fitness came out at 0.557.

On to U8A A15C G18C C49U C62U, for which the yeast fitness is not above 0.5.

For the variant U7G U8A A14G C62U A65U, the yeast fitness is not above 0.5.

Regarding G10A C30A C62A, the yeast fitness was not above 0.5.

Turning to C5G G41A A42C G50C A70G, the yeast fitness was not above 0.5.

In the case of U2A A15U C27U C30A G41C C49A C55G C61A, the yeast fitness is not above 0.5.

In the case of U2G A15C A36C, the yeast fitness came to 0.649.

Take G44C C55G A65G: the yeast fitness was 0.555.

As to G17C C34A G50A U53G C60U, the yeast fitness was not above 0.5.

For the variant U2A A14C C30U C34G, the yeast fitness was not above 0.5.

With G17C U19A A36C A37U A65C, the yeast fitness worked out at 0.592.

For C34U G44C G56A, the yeast fitness is not above 0.5.

With C5A C24U A36C C66U, the yeast fitness is not above 0.5.

C5A C49U A65U G67C: the yeast fitness is not above 0.5.

As to U35G C61G, the yeast fitness was not above 0.5.

With G10A A14C U32A, the yeast fitness was not above 0.5.

G25A G50A G63C: the yeast fitness is 0.641.

Consider U8G C31U C66U, for which the yeast fitness was not above 0.5.

For C4A A37C A42C, the yeast fitness stood at 0.506.

In the case of A36C G50A C55A, the yeast fitness turned out to be 0.766.

For the variant G6A C24U A65U, the yeast fitness was not above 0.5.

Take A21U C55G G68A A70C: the yeast fitness is not above 0.5.

For C31U A43U, the yeast fitness was found to be 1.11.

Regarding A20G U53G, the yeast fitness was 0.571.

Take C24A A43C A65G: the yeast fitness is not above 0.5.

U32C C46G C61G: the yeast fitness turned out to be 0.587.

For A45U C46G C60A, the yeast fitness came out at 0.557.

C11G C22G C24U G50C: the yeast fitness is not above 0.5.

As to A15G C46U A65U, the yeast fitness is 0.735.

Regarding G6C C31A C33U C62U, the yeast fitness was not above 0.5.

As to C49U U64C, the yeast fitness amounted to 0.921.

In the case of U19A C27G, the yeast fitness amounted to 0.581.

Regarding U8C U13C A14C C30U A42G G50C C55U, the yeast fitness turned out to be 0.671.
